From ChEMBL document CHEMBL4145652, “Chemoenzymatic Synthesis and Pharmacological Characterization of Functionalized Aspartate Analogues As Novel Excitatory Amino Acid Transporter Inhibitors” (J Med Chem, 2018) come the findings set out here.

Assay type in all cases: cell-based
In experiment [1] the target is T1, Excitatory amino acid transporter 3 (Homo sapiens) (UniProt P43005).
T1 sequence (whole entry): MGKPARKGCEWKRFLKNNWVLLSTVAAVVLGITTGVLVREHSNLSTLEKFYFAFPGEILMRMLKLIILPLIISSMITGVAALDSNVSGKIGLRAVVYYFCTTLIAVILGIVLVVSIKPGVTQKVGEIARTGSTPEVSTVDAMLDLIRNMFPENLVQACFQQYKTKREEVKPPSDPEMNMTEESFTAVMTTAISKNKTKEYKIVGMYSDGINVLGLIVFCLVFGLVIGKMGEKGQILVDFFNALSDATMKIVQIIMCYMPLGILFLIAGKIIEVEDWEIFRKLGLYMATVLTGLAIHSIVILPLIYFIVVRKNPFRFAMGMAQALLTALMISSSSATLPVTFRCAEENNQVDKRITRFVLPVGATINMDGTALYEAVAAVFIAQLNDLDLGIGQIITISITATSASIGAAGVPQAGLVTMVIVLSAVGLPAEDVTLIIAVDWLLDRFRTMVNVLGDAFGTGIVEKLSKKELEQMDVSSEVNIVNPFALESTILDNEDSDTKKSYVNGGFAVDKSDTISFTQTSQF
The experiment is described as follows: Potency index, ratio of IC50 for DL-TBOA to IC50 for test compound for inhibition of human EAAT3 expressed in HEK293 cells assessed as reduction in [3H]-D-Asp uptake incubated for 4 mins by scintillation counting method. The method in brief:
(§1)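 Stable HEK293 lines expressing human transporter, plated on poly-D-lysine 16–24 h before assay. Washed cells were given HBSS/20 mM HEPES/1 mM CaCl2/1 mM MgCl2, pH 7.4, with 100 nM [3H]-D-Asp plus graded inhibitor for 4 min at 37 °C. Nonspecific uptake was taken with 3 mM L-Glu. IC50 came from a Hill fit; index = DL-TBOA IC50 ÷ test IC50. Three or four independent runs in duplicate.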

Experiment [2] deals with T2, Excitatory amino acid transporter 1 (Homo sapiens, UniProt P43003). The experiment in a line: Potency index, ratio of IC50 for NBI59159 to IC50 for test compound for inhibition of human EAAT1 expressed in HEK293 cells assessed as reduction in [3H]-D-Asp uptake incubated for 4 mins by scintillation counting method.
The target in experiment [3] is T3, Excitatory amino acid transporter 3 (Homo sapiens, UniProt P43005).
T3 sequence (P43005 whole entry): T1 sequence (whole entry)
The experiment is described as follows: Inhibition of human EAAT3 expressed in HEK293 cells assessed as reduction in [3H]-D-Asp uptake incubated for 4 mins by scintillation counting method. In a few lines:
(§2)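 HEK293 cells stably expressing human EAAT1, EAAT2 or EAAT3 were plated 16–24 h before the assay. Cells were washed and incubated with 100 nM [3H]-D-Asp plus graded compound concentrations in HBSS/20 mM HEPES/CaCl2/MgCl2, pH 7.4, for 4 min at 37 °C. Uptake was in the linear range at this time. Cells were washed ice-cold and counted by scintillation. IC50 came from a Hill-equation fit. Three or four independent assays in duplicate.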

Experiment [4] has as its target T2, Excitatory amino acid transporter 1. The experiment is described as follows: Potency index, ratio of IC50 for DL-TBOA to IC50 for test compound for inhibition of human EAAT1 expressed in HEK293 cells assessed as reduction in [3H]-D-Asp uptake incubated for 4 mins by scintillation counting method. In a few lines:
as §1

Experiment [5] deals with T4, Excitatory amino acid transporter 2 (Homo sapiens, UniProt P43004). The experiment is described as follows: Inhibition of human EAAT2 expressed in HEK293 cells assessed as reduction in [3H]-D-Asp uptake incubated for 4 mins by scintillation counting method. Conditions: read-out: IC50. The method in brief:
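HEK293 cells stably expressing human EAAT1, EAAT2 or EAAT3 were plated 16–24 h before the assay. Cells were washed and incubated with 100 nM [3H]-D-Asp plus graded compound concentrations in HBSS/20 mM HEPES/CaCl2/MgCl2, pH 7.4, for 4 min at 37 °C. Uptake was in the linear range at this time. Nonspecific uptake was defined with 3 mM L-Glu. Cells were washed ice-cold and counted by scintillation. IC50 came from a Hill-equation fit. Three or four independent assays in duplicate.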

Experiment [6] deals with T5, Excitatory amino acid transporter 4 (Rattus norvegicus, UniProt O35921).
T5 sequence (O35921 whole entry): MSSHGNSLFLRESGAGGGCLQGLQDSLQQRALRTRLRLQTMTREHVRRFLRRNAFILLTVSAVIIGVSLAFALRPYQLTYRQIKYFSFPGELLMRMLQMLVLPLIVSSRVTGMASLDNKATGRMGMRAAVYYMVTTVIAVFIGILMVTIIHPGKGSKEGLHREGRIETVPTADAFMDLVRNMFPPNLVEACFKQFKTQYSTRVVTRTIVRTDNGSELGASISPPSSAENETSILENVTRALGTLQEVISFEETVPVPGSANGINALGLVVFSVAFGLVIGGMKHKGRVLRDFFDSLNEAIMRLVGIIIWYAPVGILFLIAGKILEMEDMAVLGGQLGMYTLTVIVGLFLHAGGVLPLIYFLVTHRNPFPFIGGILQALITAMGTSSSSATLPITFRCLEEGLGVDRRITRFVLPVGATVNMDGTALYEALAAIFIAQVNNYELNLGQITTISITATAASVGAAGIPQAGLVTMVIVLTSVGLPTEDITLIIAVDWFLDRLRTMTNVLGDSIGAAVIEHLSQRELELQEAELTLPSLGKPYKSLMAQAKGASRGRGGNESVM
The experiment in a line: Inhibition of rat EAAT4 expressed in tsA201 cells assessed as reduction in [3H]-D-Asp uptake incubated for 4 mins by scintillation counting method. Conditions: read-out: IC50. The method in brief: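 Rat EAAT4 stably expressed in tsA201 cells, induced with 1 μg/mL tetracycline during overnight plating. [3H]-D-Asp (100 nM) uptake with graded compound concentrations ran for 4 min at 37 °C in HEPES-buffered HBSS, pH 7.4. Uptake was linear at this time. Nonspecific uptake was defined by 3 mM L-Glu. Read-out by scintillation counting. IC50 came from a Hill-equation fit. Three or four independent assays in duplicate.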

Experiment [7] concerns the target T2, Excitatory amino acid transporter 1. The experiment is described as follows: Inhibition of human EAAT1 expressed in HEK293 cells assessed as reduction in [3H]-D-Asp uptake incubated for 4 mins by scintillation counting method. The method in brief:
as §2

Experiment [8] concerns the target T6, Excitatory amino acid transporter 4 (Rattus norvegicus) (UniProt O35921).
T6 sequence (whole entry): T5 sequence (O35921 whole entry)
The experiment in a line: Potency index, ratio of IC50 for DL-TBOA to IC50 for test compound for inhibition of rat EAAT4 expressed in tsA201 cells assessed as reduction in [3H]-D-Asp uptake incubated for 4 mins by scintillation counting method. The method in brief:
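Stable rat EAAT4 tsA201 line induced with 1 µg/mL tetracycline on plating, 16–24 h before assay. Uptake used 100 nM [3H]-D-Asp with graded inhibitor in HEPES-buffered HBSS, pH 7.4, for 4 min at 37 °C. 3 mM L-Glu defined nonspecific uptake. Scintillation counts were Hill-fitted for IC50; index = DL-TBOA IC50 ÷ test IC50. Three or four independent runs in duplicate.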

The target of experiment [9] is T4, Excitatory amino acid transporter 2. The experiment is described as follows: Potency index, ratio of IC50 for NBI59159 to IC50 for test compound for inhibition of human EAAT2 expressed in HEK293 cells assessed as reduction in [3H]-D-Asp uptake incubated for 4 mins by scintillation counting method.
For experiment [10] the target is unchanged. The experiment is described as follows: Potency index, ratio of IC50 for DL-TBOA to IC50 for test compound for inhibition of human EAAT2 expressed in HEK293 cells assessed as reduction in [3H]-D-Asp uptake incubated for 4 mins by scintillation counting method. In a few lines:
as §1

In experiment [11] the target is T1, Excitatory amino acid transporter 3 (Homo sapiens). The experiment in a line: Potency index, ratio of IC50 for NBI59159 to IC50 for test compound for inhibition of human EAAT3 expressed in HEK293 cells assessed as reduction in [3H]-D-Asp uptake incubated for 4 mins by scintillation counting method.
Experiment [12] shares this target. The experiment is described as follows: Potency index, ratio of IC50 for WAY-213613 to IC50 for test compound for inhibition of human EAAT3 expressed in HEK293 cells assessed as reduction in [3H]-D-Asp uptake incubated for 4 mins by scintillation counting method.
For experiment [13], the target named is T2, Excitatory amino acid transporter 1. The experiment is described as follows: Potency index, ratio of IC50 for WAY-213613 to IC50 for test compound for inhibition of human EAAT1 expressed in HEK293 cells assessed as reduction in [3H]-D-Asp uptake incubated for 4 mins by scintillation counting method.
The target in experiment [14] is T6, Excitatory amino acid transporter 4 (Rattus norvegicus). The experiment in a line: Potency index, ratio of IC50 for WAY-213613 to IC50 for test compound for inhibition of rat EAAT4 expressed in tsA201 cells assessed as reduction in [3H]-D-Asp uptake incubated for 4 mins by scintillation counting method.
The target in experiment [15] is T4, Excitatory amino acid transporter 2. The experiment is described as follows: Potency index, ratio of IC50 for WAY-213613 to IC50 for test compound for inhibition of human EAAT2 expressed in HEK293 cells assessed as reduction in [3H]-D-Asp uptake incubated for 4 mins by scintillation counting method.

pIC50: −log10 of the molar value.

In general, pIC50 refers to the IC50 on a negative log10 scale, so that one unit is a factor of ten.

T4 sequence (P43004 whole entry): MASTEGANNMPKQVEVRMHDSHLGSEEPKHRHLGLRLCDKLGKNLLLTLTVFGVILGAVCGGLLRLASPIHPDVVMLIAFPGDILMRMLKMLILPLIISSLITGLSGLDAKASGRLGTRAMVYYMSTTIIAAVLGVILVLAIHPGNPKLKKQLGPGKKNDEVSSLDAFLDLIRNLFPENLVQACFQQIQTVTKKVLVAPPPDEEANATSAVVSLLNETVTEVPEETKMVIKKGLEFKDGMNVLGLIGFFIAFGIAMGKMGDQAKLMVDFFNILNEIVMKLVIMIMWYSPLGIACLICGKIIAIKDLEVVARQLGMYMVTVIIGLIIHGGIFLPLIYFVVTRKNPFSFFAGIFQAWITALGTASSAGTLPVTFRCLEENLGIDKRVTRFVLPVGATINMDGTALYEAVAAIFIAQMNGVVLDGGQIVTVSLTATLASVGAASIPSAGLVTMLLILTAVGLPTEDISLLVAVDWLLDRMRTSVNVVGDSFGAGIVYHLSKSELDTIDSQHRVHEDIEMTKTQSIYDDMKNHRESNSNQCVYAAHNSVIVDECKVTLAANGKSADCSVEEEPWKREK
T2 sequence (P43003 whole entry): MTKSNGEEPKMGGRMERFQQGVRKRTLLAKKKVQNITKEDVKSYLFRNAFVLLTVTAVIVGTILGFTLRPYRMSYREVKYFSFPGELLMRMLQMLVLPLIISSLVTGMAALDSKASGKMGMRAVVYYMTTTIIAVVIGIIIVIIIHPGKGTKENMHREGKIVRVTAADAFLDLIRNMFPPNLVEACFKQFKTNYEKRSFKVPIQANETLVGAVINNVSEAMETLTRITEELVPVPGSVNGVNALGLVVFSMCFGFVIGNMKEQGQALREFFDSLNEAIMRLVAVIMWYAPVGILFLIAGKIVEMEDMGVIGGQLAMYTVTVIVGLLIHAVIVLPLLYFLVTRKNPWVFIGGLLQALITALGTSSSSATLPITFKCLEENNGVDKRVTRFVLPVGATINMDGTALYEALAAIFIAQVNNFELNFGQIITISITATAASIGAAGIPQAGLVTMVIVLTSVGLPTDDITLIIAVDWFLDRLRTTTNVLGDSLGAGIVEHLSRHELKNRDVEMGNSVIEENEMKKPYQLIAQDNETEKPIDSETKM

`N[C@H](C(=O)O)[C@H](OCc1ccccc1)C(=O)Nc1ccc2c(c1)Cc1ccccc1-2`: the Ratio IC50 was 69 in [1]; 83 in [2]; 180 in [4]; 29 in experiment [8]; 30 in experiment [9]; 40 in experiment [10]. For the same compound, in experiment [11], the Ratio IC50 came out at 1.6. The pIC50 in experiment [3] is 7.26; in experiment [5], 7.33; in [6], 7.10; in [7], 7.92.
`N[C@H](C(=O)O)[C@H](OCc1ccccc1)C(=O)Nc1ccc(Oc2cc(F)c(F)cc2Br)cc1`: the Ratio IC50 in [1] turned out to be 40; in [4], 190; in experiment [12], 20; in [13], 78; in experiment [14], 11; in [8], 16. Also, the results for the Ratio IC50 in experiment [15] and in experiment [10] were 2 and 53, respectively. Besides, the pIC50 in experiment [3] was 7.03; in experiment [5], 7.44; in experiment [6] it was 6.85; in [7] it was 7.96.
